Test results taken from article PMC6886526 (Journal of structural biology, 2016).
Values joined by “and” are separate entries in the source; they are usually repeats but may differ in a detail not shown here. Identical values can stand only once.

Legend:
StAcrR [1] = target: T1, StAcrR (Salmonella enterica subsp. enterica serovar Typhimurium, UniProt Q7CR15); assay: Competition FP assay in the presence of Pf; type: binding; settings: for IC50: IC50, competition FP, 10 μM StAcrR and 100 nM Pf
Human enolase 1 (ENO1) = Human enolase 1 (ENO1) (Homo sapiens, UniProt P06733); assay: FTS assay with negative control protein; type: binding; settings: 10, 25, 50 and 100 μM ligand
Method in brief: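 Human enolase 1 was mixed with SYPRO Orange dye in 100 mM HEPES pH 7.5 with 150 mM NaCl. Ligands were dispensed acoustically from a DMSO stock. Plates were scanned from 10 to 80 °C at 1.5 °C min-1 on a real-time PCR instrument, reading fluorescence every 10 s. Stabilisation was judged from the melting temperature shift (ΔTm), background reduction and melting-curve shape.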

StAcrR [2] = target: T1, StAcrR; assay: Fluorescence-based thermal shift; type: binding; settings: for FTS rank (Table S1): rank among hits of the SPC2-ECH008 library screen; for dose-dependent effect on StAcrR thermal stability: 2.5-100 μM ligand
StAcrR [3] = target: T1, StAcrR; assay: Fluorescence polarization; type: binding
EcAcrR-Glu67Ala mutant = settings: ref Li et al., 2007, Su et al.; cited from earlier work
human ENO1 = human ENO1 (Homo sapiens, UniProt P06733); assay: FP binding assay with negative control protein; settings: ENO1 up to 100 μM
Chain of human ENO1 (P06733 whole entry): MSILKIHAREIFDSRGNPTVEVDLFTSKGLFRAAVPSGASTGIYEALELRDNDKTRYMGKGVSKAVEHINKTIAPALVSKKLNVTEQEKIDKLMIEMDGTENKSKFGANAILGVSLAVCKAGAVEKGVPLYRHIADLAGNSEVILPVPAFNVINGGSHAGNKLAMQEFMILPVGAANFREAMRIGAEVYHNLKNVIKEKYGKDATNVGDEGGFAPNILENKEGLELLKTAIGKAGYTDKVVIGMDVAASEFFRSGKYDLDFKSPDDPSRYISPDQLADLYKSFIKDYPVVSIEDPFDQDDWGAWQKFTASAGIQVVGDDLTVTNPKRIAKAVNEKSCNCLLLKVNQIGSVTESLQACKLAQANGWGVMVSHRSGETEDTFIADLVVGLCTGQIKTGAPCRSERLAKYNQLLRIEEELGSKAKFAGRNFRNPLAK

Chain of Human enolase 1 (ENO1) (P06733 whole entry): as above

Compound | IC50 (StAcrR [1]) | FTS rank (Table S1) (StAcrR [2]) | dose-dependent effect on StAcrR thermal stability (StAcrR [2]) | also measured
Cc1cc(N)c2ccccc2[n+]1CCCCCCCCCC[n+]1c(C)cc(N)c2ccccc21 [Dequalinium chloride, dequalinium] | 22.5 µM | 14 | – | effect on thermal stability of human enolase 1 (Human enolase 1 (ENO1)): no effect; change of Tm of StAcrR (StAcrR [2]; below 10 μM ligand): did not notably change
O=C(NC(=O)c1c(F)cccc1F)Nc1ccc(Cl)cc1 [Diflubenzuron, diflubenzuron] | – | – | – | competition with Pf for binding (StAcrR [1]; negative control ligand): did not compete
C[C@]12CC[C@@H]3c4ccc(OC(=O)N(CCCl)CCCl)cc4CC[C@H]3[C@@H]1CC[C@@H]2O [Estramustine, estramustine] | ~18 µM and 18 µM | 5 | Apparent increase in the StAcrR thermal stability at very low concentrations | –
CC[n+]1c(-c2ccccc2)c2cc(N)ccc2c2ccc(N)cc21 [Et, ethidium] | – | – | – | Kd (StAcrR [3]): 67.3 ± 4.6 µM; binding by the Glu67Ala mutant of EcAcrR (EcAcrR-Glu67Ala mutant): abolishment of the binding
C[C@]12CC[C@@H]3c4ccc(O)cc4C[C@@H](CCCCCCCCC[S+]([O-])CCCC(F)(F)C(F)(F)F)[C@H]3[C@@H]1CC[C@@H]2O (stereo partly shown) [Fulvestrant, fulvestrant] | 40.1 µM | 1 | Apparent increase in the StAcrR thermal stability at very low concentrations | –
COC1=C(OC)C(=O)C(CCCCCCCCCCO)=C(C)C1=O [Idebenone, idebenone] | 2.8 µM | 2 | required higher concentrations | –
Nc1ccc2cc3ccc(N)cc3nc2c1 [Pf, proflavine] | – | – | – | FP increase with human ENO1 (human ENO1): No FP increase; Kd (StAcrR [3]): 3.9 ± 0.1 µM; affinity to StAcrR relative to Et and R6G (StAcrR [3]; ratio of FP Kd values): over 10 fold; binding by the Glu67Ala mutant of EcAcrR (EcAcrR-Glu67Ala mutant): abolishment of the binding
C[C@]12CC[C@H](O)CC1=CC[C@@H]1[C@@H]2CC[C@]2(C)C(=O)CC[C@@H]12 [Prasterone, prasterone] | 5.4 µM | 6 | required higher concentrations | FTS rank (Table S1) (StAcrR [2]; listed as prasterone): 9
CC/N=c1\cc2oc3cc(NCC)c(C)cc3c(-c3ccccc3C(=O)OCC)c-2cc1C [R6G, rhodamine 6G] | – | – | – | Kd (StAcrR [3]): 43.7 ± 1.3 µM; binding by the Glu67Ala mutant of EcAcrR (EcAcrR-Glu67Ala mutant): abolishment of the binding
CC(C)c1nc(CN(C)C(=O)N[C@H](C(=O)N[C@@H](Cc2ccccc2)C[C@H](O)[C@H](Cc2ccccc2)NC(=O)OCc2cncs2)C(C)C)cs1 [Ritonavir, ritonavir] | – | 4 | Apparent increase in the StAcrR thermal stability at very low concentrations | –
CSc1nc2cc(Cl)c(Oc3cccc(Cl)c3Cl)cc2[nH]1 [Triclabendazole, triclabendazole] | 25.7 µM | 3 | required higher concentrations | –
